Bioassay records from PubChem BioAssay.
CRFR2-BP antag: CRF-BP/CRF-R2 complex antagonism; 350,000 compounds, 0.59% hits; inhibition, % at 11.8 µM; HEK293 CRF-R2/CRF-BP, CRF-induced calcium fluorescence; AID 588475;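 active = inhibition of the ligand-induced calcium signal above about 50% at the single tested concentration, limit read from the data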
Tn6 DDE FP: DD(E)-Tn6 binding inhibition, primary FP screen | Fibrin DD(E) TRITC-Tn6 fluorescence polarization displacement | inhibition, % at 8.3 µM | P02675 | AID 720509 | 370,000 compounds, 0.21% hits;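 active = inhibition above a per-campaign cutoff: mean of compounds within control limits plus 3 SD, cut at about 15% in these data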;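 note: 0% = median of all compound wells on the plate and 100% = blocking peptide control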
Target sequence (P02675 whole entry, looked up): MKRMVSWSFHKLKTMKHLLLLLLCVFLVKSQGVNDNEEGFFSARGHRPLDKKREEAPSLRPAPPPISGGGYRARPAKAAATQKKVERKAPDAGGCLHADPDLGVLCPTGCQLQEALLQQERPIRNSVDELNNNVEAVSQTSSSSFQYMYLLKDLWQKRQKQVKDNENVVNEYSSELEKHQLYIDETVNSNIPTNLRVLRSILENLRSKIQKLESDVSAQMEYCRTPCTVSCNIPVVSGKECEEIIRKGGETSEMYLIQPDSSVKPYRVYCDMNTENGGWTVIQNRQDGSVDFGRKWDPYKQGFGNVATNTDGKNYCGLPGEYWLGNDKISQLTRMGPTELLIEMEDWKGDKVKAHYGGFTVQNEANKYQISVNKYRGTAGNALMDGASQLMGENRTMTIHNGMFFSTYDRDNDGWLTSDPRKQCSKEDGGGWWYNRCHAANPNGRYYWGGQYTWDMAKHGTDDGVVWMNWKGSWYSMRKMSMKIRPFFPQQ
Tn7 DDE FP: disrupts Tn7 cyclic peptide binding to fibrin D-Dimer-E complex | P02675 | FP displacement of FITC-Tn7 peptide from fibrin DD(E); 0% = median of compound wells per plate | inhibition, % at 8.3 µM | 370,000 compounds, 0.13% hits | AID 720508;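 active = inhibition above the mean of compounds falling within the control limits plus 3 SD of them, cut at about 14% in these data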;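 note: 0% = plate median of compound wells and 100% = 10 µM Aha-Tn7 peptide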
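Test system – human fibrin DD(E) · Times – 10 min preincubation, 3 h with tracer, room temperature · Detection – fluorescence polarization of the labelled Tn7 tracer · Measure – percent inhibition normalized to high-control wells · Benchmarks – high control wells with 10 µM unlabelled Aha-Tn7 peptide (full inhibition) · Repeats – singlicate testing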
CRFR2-BP ag: CRF-BP/CRF-R2 complex agonism; HEK293 CRF-R2/CRF-BP, calcium dye fluorescence (FLIPR); percent of saturating CRF peptide response; activation, % at 13.2 µM; 350,000 compounds, 0.46% hits;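 active = activation of at least 50%, plus an integration ratio under a set limit after plate pattern correction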;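 note: plate controls were neutral control wells without compound for no effect and CRF at EC100 for full effect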
Numbers without * were called inactive; x = not tested or not shown. Hits are enriched below; roughly 1.3% of the tested compounds scored in any of these assays.

SMILES	CRFR2-BP antag	Tn6 DDE FP	Tn7 DDE FP	CRFR2-BP ag
Cc1c(C)n(C)c2ccc(C(=O)NCCCN3CCN(C)CC3)cc12	-12.2	-2.1	-3.4	-0.6
CC1(C)CC(=O)C=C(Nc2ccccc2NC(=O)c2cc(F)cc(F)c2)C1	x	-5.6	-7.7	x
Cc1cc(C)n(C(=O)CCNC(=O)c2ccccc2Br)n1	17.9	3.0	2.0	0.3
CC(=O)CC[C@@H]1CC[C@]2(CCCN(C(=O)c3ccc4ccccc4n3)C2)O1	x	8.9	2.5	x
O=C(Nc1cccc2ncccc12)c1ccc2c(c1)OCCO2	12.8	-4.7	-1.2	57.0*
Cc1ccc(NC(=O)CSc2nnc(Cn3cnc4ccccc43)o2)c(C)c1	58.9*	-1.8	-3.5	-2.8
COc1ccc(C2CC(c3cccs3)=NN2C(=O)c2ccccc2)cc1OC (stereo not given)	51.9*	1.6	7.6	-0.2
COc1ccc(CNC(=O)CCNS(=O)(=O)c2ccc3[nH]c(=O)oc3c2)cc1	x	-4.0	-1.5	x
CCCCCCN1CCS(=O)(=O)N(Cc2ccc(F)cc2)C(C(=O)OC)C1 (stereo not given)	x	-6.7	0.5	x
Nc1[nH]c(C(=O)c2ccccc2)c(-c2ccc(Cl)cc2)c1C(=O)NCCC1=CCCCC1	x	-2.4	-6.0	x
COC(=O)c1ccc2c(C3(c4c[nH]c5ccccc45)CCN(C(=O)OC(C)(C)C)CC3)c[nH]c2c1	x	-8.0	2.4	x
O=C(Nc1ccccc1)C1CC(=O)N(Cc2ccccc2)C1 (stereo not given)	0.4	0.2	0.7	-0.2
FC(F)(F)c1nnc2sc(-c3cccs3)nn12	52.0*	-3.4	2.5	-0.8
COC(=O)[C@]12C[C@H](CC(=O)NCc3cccc(C(F)(F)F)c3)C(=O)N(Cc3ccc(Cl)cc3Cl)C1=C[C@H](C(C)C)O[C@@H]2C1CC1	x	-7.2	-4.0	x
COc1ccc(C(=O)Nc2cc(Cl)ccc2OC(=O)c2ccc(OC)cc2)cc1	-3.0	x	x	0.4
COc1ccc(OC(=O)c2ccc(Cl)cc2)c(C(C)=O)c1	51.5*	-1.6	-4.4	0.2
O=C(c1cccc(NS(=O)(=O)c2ccc(F)c(F)c2)c1)N1CCN(C(c2ccccc2)c2ccccc2)CC1	61.8*	-7.7	4.7	1.0
CCCCC(=O)OCC(=O)C1(O)Cc2c(O)c3c(c(O)c2C(OC2CC(NC(=O)C(F)(F)F)C(O)C(C)O2)C1)C(=O)c1c(OC)cccc1C3=O (stereo not given)	-67.4	43.0*	-0.5	32.5
CC[C@H]1CN2CCc3cc(OC)c(OC)cc3C2C[C@@H]1C[C@H]1NCCc2cc(OC)c(OC)cc21 (stereo not given in full)	3.9	-2.8	4.3	-0.1
COc1cc(OC)cc(C(=O)Nc2ccc(S(=O)(=O)Nc3cnc4ccccc4n3)cc2)c1	65.3*	2.2	1.3	-0.2
Cc1ccc(/C=C2\SC(N3CCCC3)=NC2=O)cc1	x	3.8	2.4	x
Cc1ccc(C2=NN(C(=O)c3cccs3)C(c3ccccc3O)C2)cc1 (stereo not given)	74.7*	0.1	-13.6	-2.1
O=C(CC1CCCC1)N1CC[C@H]2[C@H](CCCN2Cc2ccccc2)C1	x	-0.8	1.0	x
CCCNS(=O)(=O)c1ccc(Oc2ncc(C(F)(F)F)cc2Cl)cc1	-77.3	-5.3	6.6	80.6*
CC1=CC(C)(C)N(C(=O)CSc2nnc(N)s2)c2ccccc21	-26.2	4.0	5.0	53.1*
SMILES	CRFR2-BP antag	Tn6 DDE FP	Tn7 DDE FP	CRFR2-BP ag
COc1ccc(C(=O)COC(=O)c2cccnc2SC)cc1	78.0*	0.4	-2.1	0.4
CCn1c(SCC(=O)NN=Cc2cccc(OCc3ccccc3)c2)nnc1-c1ccc(OC)c(OC)c1	x	-0.9	-3.3	x
Cc1csc(NC(=O)Cc2ccccc2[N+](=O)[O-])n1	-127.7	2.7	0.8	208.1*
Cc1c(C(=O)NCCc2ccccc2)oc2ccccc12	49.8	-2.1	0.6	-1.3
CC1(c2ccc(OC(F)F)cc2)NC(=O)N(CC(=O)c2ccc3c(c2)OCO3)C1=O (stereo not given)	-30.6	0.4	-0.6	85.6*
CCCCN1/C(=C/c2ccc3ccccc3[n+]2CC)Sc2ccccc21	-138.2	x	x	128.1*
Cc1cc(O)cc(=O)n1-c1cc(C(F)(F)F)cc(C(F)(F)F)c1	x	-5.5	2.9	x
CC(C)N1C(=O)S/C(=C/c2ccccc2OCc2ccc(C(=O)O)cc2)C1=O	69.0*	-2.9	-2.8	4.0
Brc1cccc(C2CC(c3ccccc3)n3nnnc3N2)c1 (stereo not given)	54.8*	-2.5	-2.3	-3.6
